# Where “and” joins values, the source holds several entries; their conditions need not be identical. Equal values may be shown once. Read-outs that look alike come from different tables or passages of the source.
# How the values were obtained:
# [1] = Compound aggregation in steady-state ATP assays; assay type: physicochemical; conditions: 20-μL steady-state ATP assay; previously observed in the laboratory
# TAg = conditions: read-out: IC50 for MAL2-11B; ref 21 (Huryn et al.); cited from earlier work
# [2] = biological target: SV40 large T antigen ATPase activity (Simian virus 40, UniProt P03070); assay: SV40 TAg ATPase primary assay; assay type: biochemical; conditions: 1% DMSO; for IC50: 1536-well, ADP Hunter, 1 mM ATP
# Chain of SV40 large T antigen ATPase activity (P03070 whole entry): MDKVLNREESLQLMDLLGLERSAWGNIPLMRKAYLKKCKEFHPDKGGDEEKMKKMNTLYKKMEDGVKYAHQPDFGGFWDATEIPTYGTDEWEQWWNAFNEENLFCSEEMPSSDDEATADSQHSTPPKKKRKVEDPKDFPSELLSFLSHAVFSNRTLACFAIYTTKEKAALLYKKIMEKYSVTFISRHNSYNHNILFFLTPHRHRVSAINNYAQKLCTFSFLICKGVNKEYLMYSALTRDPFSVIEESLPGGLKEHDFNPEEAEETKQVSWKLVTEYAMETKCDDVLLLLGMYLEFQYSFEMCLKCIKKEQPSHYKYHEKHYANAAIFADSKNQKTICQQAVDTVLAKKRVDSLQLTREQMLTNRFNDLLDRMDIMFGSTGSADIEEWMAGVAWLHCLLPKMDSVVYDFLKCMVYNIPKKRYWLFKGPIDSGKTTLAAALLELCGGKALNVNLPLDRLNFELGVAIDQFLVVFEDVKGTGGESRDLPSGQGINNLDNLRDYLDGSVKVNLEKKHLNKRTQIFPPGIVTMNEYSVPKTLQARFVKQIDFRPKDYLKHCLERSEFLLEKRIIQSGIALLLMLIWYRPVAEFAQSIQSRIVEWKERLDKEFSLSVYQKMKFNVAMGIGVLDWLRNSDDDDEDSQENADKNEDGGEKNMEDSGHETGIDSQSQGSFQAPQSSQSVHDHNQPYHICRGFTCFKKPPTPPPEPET
# Outline: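 Purified TAg (10.8 ng/well, added from 14.4 ng/µL) in 100 mM Tris-HCl pH 7.4, 20 mM KCl, 6 mM MgCl2, 0.1 mg/mL BSA; control added before enzyme, preincubated 30 min ambient; 5 mM ATP stock added, 120 min ambient; 1.25 µL reaction. ADP Hunter fluorescence, ex/em 530/590 nm bottom read. % inhibition normalized to median enzyme control and high-dose control wells.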
# Mint1 = conditions: PubChem; cited from earlier work
# [3] = system: Phosphopantetheinyl transferase; conditions: PubChem; cited from earlier work
# SV40 virus = assay: Cytoprotection assay with SV40 virus in BSC-40 cells; assay type: cell-based; conditions: 50 μM, BSC-40 cells + SV40, 120 h
# [4] = system: TAg-dependent DNA replication; assay: TAg-dependent DNA replication assay; assay type: biochemical, SV40; conditions: HeLa cell lysate, radiolabelled nucleotides
# Outline: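 TAg recruits replication machinery from HeLa cell lysate to copy a reporter plasmid carrying the SV40 origin, incorporating trace radiolabelled nucleotides over time. Test compound added at 30, 100 and 300 µM.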
# [5] = system: Nuclear receptor ROR-gamma; conditions: PubChem; cited from earlier work
# [6] = system: Hydroxyprostaglandin dehydrogenase 15-(NAD) isoform 1; conditions: PubChem; cited from earlier work
# [7] = system: Microtubule-associated protein tau; conditions: PubChem, tau aggregation; cited from earlier work
# Aldehyde dehydrogenase 1 = conditions: PubChem; cited from earlier work
# BSC-40 cells = assay: Cytotoxicity in BSC-40 cells; assay type: cell-based, African green monkey; conditions: cells + compound only, 5 days
Structure (SMILES),identified as hit (inhibitor) against target (Mint1),identified as hit (inhibitor) against target [3],effect on TAg-dependent DNA replication at 300 μM [4],identified as hit (inhibitor) against target [5],identified as hit (inhibitor) against target [6],identified as hit (inhibitor) against target [7],identified as hit (inhibitor) against target (Aldehyde dehydrogenase 1),further results
"CC1=C(C(=O)OCc2ccccc2)C(c2ccc(-c3ccccc3)cc2)NC(=O)N1CCCCCC(=O)O (stereo not shown) [MAL2-11B, reference compound]",,,,,,,,"final concentration at which compound aggregation was observed [1]: > 300 µM; IC50 (TAg): 50 µM; inhibition of TAg activity ([2]; MAL2-11B at 100 μM final, average): 80%; IC50 ([2]; read-out: IC50, inhibition of TAg ATPase activity in the primary assay): 19.5 µM"
ClC(Cl)(c1nnnn1-c1ccccc1)c1nnnn1-c1ccccc1 [SID 85281215],Mint1,Phosphopantetheinyl transferase,DNA replication was absent,Nuclear receptor ROR-gamma,Hydroxyprostaglandin dehydrogenase 15-(NAD) isoform 1,Microtubule-associated protein tau,Aldehyde dehydrogenase 1,sustained cell viability in the cytoprotection assay (SV40 virus): 16%
Nc1nc2ccc(S(=O)(=O)N3CCCCC3)cc2s1 [SID 85281217],Mint1,Phosphopantetheinyl transferase,,,Hydroxyprostaglandin dehydrogenase 15-(NAD) isoform 1,Microtubule-associated protein tau,Aldehyde dehydrogenase 1,
Cc1cc(C)c2c(=O)n(CC(=O)Nc3cccc(Cl)c3C)sc2n1 [SID 85281218],Mint1,Phosphopantetheinyl transferase,,Nuclear receptor ROR-gamma,,Microtubule-associated protein tau,,
"CC(C)(c1ccc(O)cc1)c1ccc(O)cc1 [SID 92277586, Bisphenol A]",,,complete inhibition,,,,,"effect on TAg-dependent DNA replication at 100 μM ([4]; 100 μM): some inhibition; TC50 (50% toxic concentration) (BSC-40 cells): 7.94 µM; IC50 ([2]; IC50, inhibition of TAg ATPase activity in the primary assay): 41 µM and 41.4 µM"

# From article PMC3731742 (Journal of biomolecular screening, 2011)
